Laboratory results reported in ChEMBL document CHEMBL1157580, “Interaction of (benzylidene-hydrazono)-1,4-dihydropyridines with beta-amyloid, acetylcholine, and butyrylcholine esterases” (Bioorg Med Chem, 2010).
Calls of active or inactive are those of the source. No cut-off for these calls is given here.

Columns and labels:
Cholinesterase = Cholinesterase (Equus caballus, UniProt P81908); test: Inhibition of horse serum BuChE by modified Ellman's method
[1] = Dissociation constant, pKa at pH 7.4; format: physicochemical
In short: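 Potentiometric titration: compound dissolved in 0.15 M KCl for constant ionic strength, with 30% dioxane or 80% methanol as co-solvent modifier. pH brought to 1.8 with 0.5 M HCl, then titrated with 0.5 M KOH. Dissociation constants determined at several modifier levels and pKa obtained by extrapolation of the calibration line. Electrode calibrated by blank titrations of 0.15 M KCl.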

Acetylcholinesterase = Acetylcholinesterase (Electrophorus electricus, UniProt O42275); test: Inhibition of electric eel AChE by modified Ellman's method
In short: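 Ellman-based assay. IC50 is the concentration giving 50% loss of AChE activity, reported as mean ± SEM from n = 3-6 experiments.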

[2] = Octanol-water partition coefficient, log P at pH 7.4 by RP-HPLC; format: physicochemical
In short: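 Reversed-phase HPLC on an endcapped RP18 column (5 µm). Eluent methanol/phosphate buffer pH 7.4 (70/30) with 0.02% N,N-dimethylhexylamine, 1.0 ml flow. Analytes at 4 µg/ml in methanol, run in duplicate. Capacity factors converted to log P through a calibration against 2-phenylethanol, benzene, dimethylaniline, toluene, biphenyl and anthracene.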

[3] = Inhibition of amyloid beta (1-40) fibril formation by thioflavin T formation assay
In short: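 HFIP-pretreated Aβ film taken up in DMSO as a 2 mM stock, stored at -20 °C for at most three days. Diluted to 100 µM final peptide in 25 mM NaH2PO4, 120 mM NaCl, 3 µM thioflavin T, 0.02% NaN3, pH 7.4. Inhibitors at 0.005–0.5 mM. Incubated at 37 °C. Fluorescence read at excitation 450 nm, emission 482 nm.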

[4] = Induction of fibril destruction of amyloid beta (1-40) catalytic domain containing HHQKLVFFAED sequence by modified thioflavin T assay
[5] = Partition coefficient, log P at pH 5 by shake flask method; format: physicochemical; details: octanol/water
In short: (§1)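 Shake flask with octanol and phosphate buffer at the stated pH, each phase pre-saturated with the other overnight. Compound at 10^-5 mol/l in buffer-saturated octanol, absorbance (A0) read between 314 and 360 nm. Equal volumes shaken 4 h at 37 °C, left overnight, then centrifuged. Aqueous-layer absorbance (A1) read; log P = log((A0−A1)/A1).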

[6] = Partition coefficient, log P at pH 7.4 by shake flask method; format: physicochemical; details: octanol/water; in short: as §1
[7] = Inhibition of fibril formation of amyloid beta (1-40) catalytic domain containing HHQKLVFFAED sequence by thioflavin T assay
[8] = Partition coefficient, log P at pH 6 by shake flask method; format: physicochemical; details: octanol/water; in short: as §1
[9] = Partition coefficient, log P at pH 7 by shake flask method; format: physicochemical; details: octanol/water; in short: as §1
[10] = Inhibition of fibril formation of amyloid beta (1-40) catalytic domain containing HHQKLVFFAED sequence at 0.5 mM by thioflavin T assay

Sequence of Acetylcholinesterase (O42275 whole entry): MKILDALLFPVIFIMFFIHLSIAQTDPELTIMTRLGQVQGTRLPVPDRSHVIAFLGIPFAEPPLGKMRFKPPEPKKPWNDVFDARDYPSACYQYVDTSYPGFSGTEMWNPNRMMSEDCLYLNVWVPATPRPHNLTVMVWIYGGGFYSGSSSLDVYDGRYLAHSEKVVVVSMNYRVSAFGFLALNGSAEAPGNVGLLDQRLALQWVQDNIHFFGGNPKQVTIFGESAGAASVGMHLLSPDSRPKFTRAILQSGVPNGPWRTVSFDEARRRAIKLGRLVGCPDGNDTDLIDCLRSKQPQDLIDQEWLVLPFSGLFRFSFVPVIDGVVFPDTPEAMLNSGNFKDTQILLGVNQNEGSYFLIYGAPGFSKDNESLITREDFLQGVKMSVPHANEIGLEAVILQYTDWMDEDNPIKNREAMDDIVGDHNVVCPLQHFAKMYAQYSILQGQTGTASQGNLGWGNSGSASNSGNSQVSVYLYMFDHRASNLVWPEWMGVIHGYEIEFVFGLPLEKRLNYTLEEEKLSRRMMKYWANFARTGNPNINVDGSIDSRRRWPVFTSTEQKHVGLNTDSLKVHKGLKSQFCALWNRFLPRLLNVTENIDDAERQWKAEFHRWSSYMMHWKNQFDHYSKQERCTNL
Sequence of Cholinesterase (P81908 whole entry): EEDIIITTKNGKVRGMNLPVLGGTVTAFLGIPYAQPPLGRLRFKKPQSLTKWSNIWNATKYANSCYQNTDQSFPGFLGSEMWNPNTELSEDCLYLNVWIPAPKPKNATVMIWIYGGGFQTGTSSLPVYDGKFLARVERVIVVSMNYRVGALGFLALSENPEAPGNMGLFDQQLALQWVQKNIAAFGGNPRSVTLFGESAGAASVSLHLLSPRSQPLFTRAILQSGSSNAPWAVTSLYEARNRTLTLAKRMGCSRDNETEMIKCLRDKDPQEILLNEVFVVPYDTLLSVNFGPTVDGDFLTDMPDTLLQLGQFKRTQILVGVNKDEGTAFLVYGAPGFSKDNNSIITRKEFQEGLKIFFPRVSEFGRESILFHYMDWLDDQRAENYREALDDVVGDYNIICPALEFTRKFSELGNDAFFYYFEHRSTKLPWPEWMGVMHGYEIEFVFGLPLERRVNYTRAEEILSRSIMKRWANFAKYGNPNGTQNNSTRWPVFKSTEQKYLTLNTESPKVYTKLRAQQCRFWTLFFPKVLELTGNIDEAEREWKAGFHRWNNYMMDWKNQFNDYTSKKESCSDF

Clc1cccc(Cl)c1CON=C1CCN(CCCc2ccccc2)CC1
IC50 (Cholinesterase): > 100 µM | pKa [1]: 5.7 | IC50 (Acetylcholinesterase): 12 µM | logP [2]: 4.3

Clc1cccc(Cl)c1/C=N/N=c1ccn(CCCc2ccccc2)cc1
inhibition [3]: Active | IC50 (Cholinesterase): 10 µM | Activity [4]: Dose-dependent effect | logD [5]: 0.7 | logD [6]: 3.2 | inhibition [7]: Dose-dependent effect | pKa [1]: 8.7 | logD [8]: 0.9 | logD [9]: 1.3 | IC50 (Acetylcholinesterase): 5.66 µM | logP [2]: 3.7

Clc1cccc(Cl)c1CO/N=C/C1CCN(CCCc2ccccc2)CC1
pKa [1]: 7.1 | IC50 (Acetylcholinesterase): 19.1 µM | logP [2]: 3.6

Clc1cccc(Cl)c1/C=N/N=c1ccn(Cc2c(Cl)cccc2Cl)cc1
inhibition [3]: Active | Activity [4]: Dose-dependent effect | logD [5]: 0.8 | logD [6]: 3.4 | logD [8]: 1.5 | logD [9]: 2.2 | IC50 (Acetylcholinesterase): 6.4 µM | logP [2]: 4

Cn1ccc(=N/N=C/c2c(Cl)cccc2Cl)cc1
IC50 (Cholinesterase): 11 µM | Activity [4]: inactive | inhibition [10]: 60% | IC50 (Acetylcholinesterase): 739 µM | logP [2]: 3.4

Clc1cccc(Cl)c1CO/N=C/c1cc[n+](CCC[n+]2ccc(/C=N/OCc3c(Cl)cccc3Cl)cc2)cc1.[Br-].[Br-]
inhibition [3]: Active | IC50 (Cholinesterase): 1.83 µM | inhibition [7]: Active | IC50 (Acetylcholinesterase): 0.34 µM | logP [2]: 0.65

Clc1cccc(Cl)c1CO/N=C/c1cc[n+](CCCc2ccccc2)cc1
inhibition [3]: Active | IC50 (Cholinesterase): 2.78 µM | inhibition [7]: Active | IC50 (Acetylcholinesterase): 0.18 µM

Clc1cccc(Cl)c1/C=N/N=c1ccn(CCc2ccccc2)cc1
IC50 (Cholinesterase): 9 µM | Activity [4]: Dose-dependent effect | inhibition [7]: Dose-dependent effect | IC50 (Acetylcholinesterase): 56.7 µM | logP [2]: 3.9

Nc1ccc(O)cc1 [4-AMINOPHENOL]
IC50 [3]: 90 µM | IC50 [7]: 83 µM

Clc1cccc(Cl)c1/C=N/N=c1ccn(Cc2ccccc2)cc1
IC50 (Cholinesterase): 8 µM | Activity [4]: Dose-dependent effect | IC50 (Acetylcholinesterase): 17.4 µM | logP [2]: 3.5
